The values that follow come from ChEMBL document CHEMBL3627597, “Synthesis of Fluorine-Containing Phosphodiesterase 10A (PDE10A) Inhibitors and the In Vivo Evaluation of F-18 Labeled PDE10A PET Tracers in Rodent and Nonhuman Primate” (J Med Chem, 2015).

The species named for assay [1] is Homo sapiens. Briefly: Selectivity ratio of IC50 for recombinant human PDE4A to IC50 for recombinant human PDE10A.
For assay [2], the species on record is Homo sapiens. Briefly: Selectivity ratio of IC50 for recombinant human PDE3B to IC50 for recombinant human PDE10A.
In assay [3] the target is 3',5'-cyclic-AMP phosphodiesterase 4A (Homo sapiens, UniProt P27815). Briefly: Inhibition of recombinant human PDE4A assessed as reduction of [3H]-cAMP hydrolysis preincubated for 5 mins followed by [3H]-cAMP addition measured after 20 mins by scintillation proximity assay. The method, boiled down: (§1)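 Recombinant human PDE with [3H]cAMP scintillation proximity assay. Enzyme used at a level within the linear range. Inhibitor (DMSO serial dilutions) plus enzyme held 5 min on ice, then [3H]cAMP added at 1/3 Km (1.48 kBq/mL), 20 min on ice (~30% turnover). Stopped with yttrium silicate SPA beads; settled 1.5 h at rt and counted. IC50 from one-site nonlinear fit, at least two independent runs, ± SD.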

For assay [4], the target named is cAMP and cAMP-inhibited cGMP 3',5'-cyclic phosphodiesterase 10A (Homo sapiens, UniProt Q9Y233). Briefly: Inhibition of recombinant human PDE10A assessed as reduction of [3H]-cAMP hydrolysis preincubated for 5 mins followed by [3H]-cAMP addition measured after 20 mins by scintillation proximity assay. The method, boiled down:
as §1

Assay [5] is filed under the species Homo sapiens. Briefly: Selectivity ratio of IC50 for recombinant human PDE4B to IC50 for recombinant human PDE10A.
The target of assay [6] is cGMP-inhibited 3',5'-cyclic phosphodiesterase 3B (Homo sapiens, UniProt Q13370). Briefly: Inhibition of recombinant human PDE3B assessed as reduction of [3H]-cAMP hydrolysis preincubated for 5 mins followed by [3H]-cAMP addition measured after 20 mins by scintillation proximity assay. The method, boiled down:
as §1
On the technique in general: Scintillation proximity formats need no separation of bound from free tracer.

In assay [7] the target is cGMP-inhibited 3',5'-cyclic phosphodiesterase 3A (Homo sapiens, UniProt Q14432). Briefly: Inhibition of recombinant human PDE3A assessed as reduction of [3H]-cAMP hydrolysis preincubated for 5 mins followed by [3H]-cAMP addition measured after 20 mins by scintillation proximity assay. The method, boiled down: as §1
The target of assay [8] is 3',5'-cyclic-AMP phosphodiesterase 4B (Homo sapiens, UniProt Q07343). Briefly: Inhibition of recombinant human PDE4B assessed as reduction of [3H]-cAMP hydrolysis preincubated for 5 mins followed by [3H]-cAMP addition measured after 20 mins by scintillation proximity assay. The method, boiled down:
as §1

For assay [9], the species on record is Homo sapiens. Briefly: Selectivity ratio of IC50 for recombinant human PDE3A to IC50 for recombinant human PDE10A.

Each structure is given as a SMILES string.

3',5'-cyclic-AMP phosphodiesterase 4A, sequence (P27815 whole entry): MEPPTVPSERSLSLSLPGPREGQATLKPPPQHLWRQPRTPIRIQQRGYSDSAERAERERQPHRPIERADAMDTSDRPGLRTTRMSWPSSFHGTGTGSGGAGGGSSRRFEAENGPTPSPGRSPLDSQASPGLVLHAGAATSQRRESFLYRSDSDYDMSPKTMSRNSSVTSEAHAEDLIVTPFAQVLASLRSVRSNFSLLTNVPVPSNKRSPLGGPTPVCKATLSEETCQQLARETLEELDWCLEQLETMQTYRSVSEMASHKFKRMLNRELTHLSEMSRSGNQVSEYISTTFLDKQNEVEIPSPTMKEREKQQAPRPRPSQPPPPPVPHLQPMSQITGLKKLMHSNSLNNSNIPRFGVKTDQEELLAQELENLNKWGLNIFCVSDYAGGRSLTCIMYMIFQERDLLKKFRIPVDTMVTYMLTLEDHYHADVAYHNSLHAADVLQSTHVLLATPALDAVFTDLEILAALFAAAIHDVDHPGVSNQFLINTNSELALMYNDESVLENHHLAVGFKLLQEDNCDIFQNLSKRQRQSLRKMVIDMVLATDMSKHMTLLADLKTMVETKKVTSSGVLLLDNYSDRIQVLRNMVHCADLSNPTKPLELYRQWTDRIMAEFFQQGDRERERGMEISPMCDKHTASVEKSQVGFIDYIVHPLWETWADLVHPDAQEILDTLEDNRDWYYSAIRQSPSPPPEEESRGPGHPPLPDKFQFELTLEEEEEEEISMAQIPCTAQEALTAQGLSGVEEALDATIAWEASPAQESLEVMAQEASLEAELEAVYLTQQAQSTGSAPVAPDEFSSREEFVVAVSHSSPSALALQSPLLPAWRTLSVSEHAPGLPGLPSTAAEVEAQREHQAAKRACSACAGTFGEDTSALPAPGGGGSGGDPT
cAMP and cAMP-inhibited cGMP 3',5'-cyclic phosphodiesterase 10A, sequence (Q9Y233 whole entry): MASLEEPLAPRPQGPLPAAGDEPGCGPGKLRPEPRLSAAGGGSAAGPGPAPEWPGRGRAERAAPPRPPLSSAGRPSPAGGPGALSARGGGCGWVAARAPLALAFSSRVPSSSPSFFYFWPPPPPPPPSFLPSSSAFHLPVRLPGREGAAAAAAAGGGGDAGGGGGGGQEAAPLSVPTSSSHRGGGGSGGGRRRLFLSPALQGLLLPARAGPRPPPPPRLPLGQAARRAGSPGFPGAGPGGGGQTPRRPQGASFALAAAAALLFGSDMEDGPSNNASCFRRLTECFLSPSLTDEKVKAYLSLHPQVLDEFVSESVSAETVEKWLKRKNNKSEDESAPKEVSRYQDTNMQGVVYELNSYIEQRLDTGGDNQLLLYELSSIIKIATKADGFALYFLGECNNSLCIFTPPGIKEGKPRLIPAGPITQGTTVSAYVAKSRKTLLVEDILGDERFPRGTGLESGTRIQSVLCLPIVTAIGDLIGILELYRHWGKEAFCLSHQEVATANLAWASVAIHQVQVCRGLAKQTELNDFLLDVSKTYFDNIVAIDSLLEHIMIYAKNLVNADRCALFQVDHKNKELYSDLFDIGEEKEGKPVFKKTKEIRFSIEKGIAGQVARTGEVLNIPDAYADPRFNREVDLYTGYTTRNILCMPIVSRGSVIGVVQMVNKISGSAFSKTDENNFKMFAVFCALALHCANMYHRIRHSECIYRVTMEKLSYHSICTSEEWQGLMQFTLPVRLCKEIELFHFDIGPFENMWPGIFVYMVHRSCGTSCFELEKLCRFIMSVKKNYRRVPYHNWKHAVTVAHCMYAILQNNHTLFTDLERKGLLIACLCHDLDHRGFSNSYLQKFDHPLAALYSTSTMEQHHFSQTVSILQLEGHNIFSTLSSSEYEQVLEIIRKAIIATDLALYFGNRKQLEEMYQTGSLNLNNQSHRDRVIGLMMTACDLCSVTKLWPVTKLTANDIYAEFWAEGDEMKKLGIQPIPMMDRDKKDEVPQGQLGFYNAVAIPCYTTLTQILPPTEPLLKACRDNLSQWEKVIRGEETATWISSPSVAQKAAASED
cGMP-inhibited 3',5'-cyclic phosphodiesterase 3A, sequence (Q14432 whole entry): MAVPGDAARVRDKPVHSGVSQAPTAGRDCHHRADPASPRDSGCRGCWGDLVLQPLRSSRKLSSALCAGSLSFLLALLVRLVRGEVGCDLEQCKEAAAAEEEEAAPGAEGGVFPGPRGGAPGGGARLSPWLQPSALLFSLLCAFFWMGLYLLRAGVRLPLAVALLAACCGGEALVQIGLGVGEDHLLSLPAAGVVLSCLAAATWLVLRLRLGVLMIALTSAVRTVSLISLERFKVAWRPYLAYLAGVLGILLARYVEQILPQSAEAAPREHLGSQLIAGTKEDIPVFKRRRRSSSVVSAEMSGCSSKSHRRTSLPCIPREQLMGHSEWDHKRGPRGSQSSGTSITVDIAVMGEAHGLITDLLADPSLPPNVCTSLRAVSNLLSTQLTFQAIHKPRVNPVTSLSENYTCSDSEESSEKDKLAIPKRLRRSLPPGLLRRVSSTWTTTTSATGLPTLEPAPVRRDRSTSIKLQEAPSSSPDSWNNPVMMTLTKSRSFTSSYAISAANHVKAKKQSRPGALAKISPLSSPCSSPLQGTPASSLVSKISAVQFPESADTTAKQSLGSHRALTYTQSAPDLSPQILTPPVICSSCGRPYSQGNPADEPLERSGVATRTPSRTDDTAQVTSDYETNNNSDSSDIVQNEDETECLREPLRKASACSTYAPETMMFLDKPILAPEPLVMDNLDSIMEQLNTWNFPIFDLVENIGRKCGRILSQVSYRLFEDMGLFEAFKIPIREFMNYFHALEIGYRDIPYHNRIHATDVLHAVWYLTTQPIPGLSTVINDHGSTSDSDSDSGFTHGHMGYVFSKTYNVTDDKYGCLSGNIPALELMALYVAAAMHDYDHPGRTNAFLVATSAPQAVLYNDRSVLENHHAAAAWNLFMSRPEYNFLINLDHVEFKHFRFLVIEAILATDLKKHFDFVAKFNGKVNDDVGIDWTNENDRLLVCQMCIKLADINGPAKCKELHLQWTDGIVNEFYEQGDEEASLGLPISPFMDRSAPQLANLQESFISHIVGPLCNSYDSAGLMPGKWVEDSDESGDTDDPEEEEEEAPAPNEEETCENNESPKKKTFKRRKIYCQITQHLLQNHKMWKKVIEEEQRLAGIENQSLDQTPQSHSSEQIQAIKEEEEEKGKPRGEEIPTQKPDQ
cGMP-inhibited 3',5'-cyclic phosphodiesterase 3B, sequence (Q13370 whole entry): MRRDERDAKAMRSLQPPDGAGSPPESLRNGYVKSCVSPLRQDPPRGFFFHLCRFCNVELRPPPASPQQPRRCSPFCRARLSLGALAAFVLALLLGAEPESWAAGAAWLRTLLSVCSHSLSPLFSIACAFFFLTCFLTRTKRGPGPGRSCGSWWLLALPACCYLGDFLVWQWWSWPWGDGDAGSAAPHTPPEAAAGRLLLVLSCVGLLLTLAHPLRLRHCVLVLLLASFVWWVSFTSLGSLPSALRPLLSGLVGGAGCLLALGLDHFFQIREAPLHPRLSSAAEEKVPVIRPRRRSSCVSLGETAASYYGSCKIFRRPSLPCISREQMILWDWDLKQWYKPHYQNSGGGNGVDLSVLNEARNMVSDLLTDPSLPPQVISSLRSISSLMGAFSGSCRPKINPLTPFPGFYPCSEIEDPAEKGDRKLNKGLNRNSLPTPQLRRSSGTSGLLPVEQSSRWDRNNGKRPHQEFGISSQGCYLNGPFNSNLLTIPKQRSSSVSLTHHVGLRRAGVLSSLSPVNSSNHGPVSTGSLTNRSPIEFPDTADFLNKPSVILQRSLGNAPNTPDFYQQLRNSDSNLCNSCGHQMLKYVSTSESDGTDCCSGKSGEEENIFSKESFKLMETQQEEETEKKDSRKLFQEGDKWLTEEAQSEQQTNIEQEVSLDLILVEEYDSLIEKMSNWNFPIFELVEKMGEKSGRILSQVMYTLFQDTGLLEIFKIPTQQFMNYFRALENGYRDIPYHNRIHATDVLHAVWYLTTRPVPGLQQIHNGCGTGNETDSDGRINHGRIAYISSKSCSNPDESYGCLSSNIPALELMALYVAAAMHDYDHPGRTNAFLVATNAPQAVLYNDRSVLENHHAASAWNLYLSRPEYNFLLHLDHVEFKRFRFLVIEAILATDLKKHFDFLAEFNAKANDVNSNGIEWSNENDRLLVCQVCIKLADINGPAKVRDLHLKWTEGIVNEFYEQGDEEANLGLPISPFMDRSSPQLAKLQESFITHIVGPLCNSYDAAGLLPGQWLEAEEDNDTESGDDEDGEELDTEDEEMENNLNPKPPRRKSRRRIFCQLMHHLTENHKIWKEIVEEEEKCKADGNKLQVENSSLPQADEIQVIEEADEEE
3',5'-cyclic-AMP phosphodiesterase 4B, sequence (Q07343 whole entry): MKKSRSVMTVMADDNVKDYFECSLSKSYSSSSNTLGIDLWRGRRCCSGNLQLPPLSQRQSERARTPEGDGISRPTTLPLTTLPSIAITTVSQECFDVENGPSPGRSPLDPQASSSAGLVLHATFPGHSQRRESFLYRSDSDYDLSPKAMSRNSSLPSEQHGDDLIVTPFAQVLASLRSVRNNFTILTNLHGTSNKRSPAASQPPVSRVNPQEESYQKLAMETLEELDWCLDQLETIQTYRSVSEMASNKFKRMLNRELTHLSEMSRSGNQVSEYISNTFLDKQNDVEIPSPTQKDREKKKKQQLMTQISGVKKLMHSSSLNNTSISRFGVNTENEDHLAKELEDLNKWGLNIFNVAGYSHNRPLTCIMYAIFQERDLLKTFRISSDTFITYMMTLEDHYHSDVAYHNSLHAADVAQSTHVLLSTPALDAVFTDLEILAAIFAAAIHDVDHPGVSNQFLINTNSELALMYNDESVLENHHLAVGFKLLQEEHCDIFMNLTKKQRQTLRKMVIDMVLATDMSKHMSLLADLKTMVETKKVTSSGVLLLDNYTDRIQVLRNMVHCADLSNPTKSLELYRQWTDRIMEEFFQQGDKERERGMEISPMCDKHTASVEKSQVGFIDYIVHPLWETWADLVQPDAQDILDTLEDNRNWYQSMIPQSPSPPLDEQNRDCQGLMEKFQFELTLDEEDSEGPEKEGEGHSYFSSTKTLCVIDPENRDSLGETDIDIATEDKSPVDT

On to `Cn1cc(-c2ccncc2)c(-c2ccc(OCc3cc(CCCF)c4ccccc4n3)cc2)n1`, for which the Ratio IC50 in the assay filed under Homo sapiens [1], in the assay filed under Homo sapiens [2], in the assay listed under Homo sapiens [5] and in the assay listed under Homo sapiens [9] was more than 210 throughout. The IC50 – broadly, the concentration at which inhibition is half-maximal – in assay [3] is 0.46 µM; in [4] it was 0.0018 µM; in [6], 19.1 µM; in assay [7], 21.9 µM; in assay [8] it was 0.38 µM.
In the case of `Cn1cc(-c2ccncc2)c(-c2ccc(OCc3ccc4cc(CF)ccc4n3)cc2)n1`, the Ratio IC50 in the assay filed under Homo sapiens [1], in the assay filed under Homo sapiens [2], in the assay listed under Homo sapiens [5] and in the assay filed under Homo sapiens [9] was more than 210 in each case. Besides, the IC50 in assay [4] was more than 0.076 µM.
As to `Cn1cc(-c2ccncc2)c(-c2ccc(OCc3cc(OCCOCCF)c4ccccc4n3)cc2)n1`, the Ratio IC50 in the assay filed under Homo sapiens [1], in the assay filed under Homo sapiens [2], in the assay listed under Homo sapiens [5] and in the assay filed under Homo sapiens [9] was more than 210 in each case. The IC50 in assay [3] is 1.44 µM; in [4], 0.00027 µM; in [6], 16.2 µM; in [7] it was 22.9 µM; in assay [8] it was 0.9 µM.
Regarding `Cn1ncc(-c2ccncc2)c1-c1ccc(OCc2cc(-n3cc(CCF)nn3)c3ccccc3n2)cc1`, the Ratio IC50 in the assay listed under Homo sapiens [1], in the assay listed under Homo sapiens [2], in the assay listed under Homo sapiens [5] and in the assay filed under Homo sapiens [9] was more than 210 throughout. For the same molecule, the half-inhibitory concentration (IC50) in [3] was 1.86 µM; in assay [4], 0.00498 µM; in assay [6], 16.2 µM; in [7] it was 0.81 µM; in assay [8] it was 0.9 µM.
For the molecule `Cn1ncc(-c2ccncc2)c1-c1ccc(OCc2ccc3cc(F)ccc3n2)cc1`, the Ratio IC50 in the assay filed under Homo sapiens [1], in the assay listed under Homo sapiens [2], in the assay listed under Homo sapiens [5] and in the assay filed under Homo sapiens [9] was more than 210 in each case. The IC50 came to 9.73 µM in [3]; 0.00076 µM in assay [4]; 151 µM in assay [6]; 111 µM in [7]; 0.76 µM in assay [8].
In the case of `Cn1cc(-c2ccncc2)c(-c2ccc(OCc3cc(OCCF)c4ccccc4n3)cc2)n1`, the Ratio IC50 in the assay filed under Homo sapiens [1], in the assay listed under Homo sapiens [2], in the assay filed under Homo sapiens [5] and in the assay filed under Homo sapiens [9] was more than 210 each time. The IC50 in assay [3] is 1.01 µM; in assay [4] it was 0.00032 µM; in [6], 7.76 µM; in [7], 29.5 µM; in assay [8], 1.77 µM.
Regarding `Cn1cc(-c2ccncc2)c(-c2ccc(OCc3cc(COCCF)c4ccccc4n3)cc2)n1`, the Ratio IC50 in the assay listed under Homo sapiens [1], in the assay listed under Homo sapiens [2], in the assay filed under Homo sapiens [5] and in the assay filed under Homo sapiens [9] was more than 210 each time. Also, the IC50 in [3] amounted to 2.22 µM; in [4], 0.00065 µM; in assay [6], 4.55 µM; in [7], 4.07 µM; in [8], 1.77 µM.
Consider `Cn1cc(-c2ccncc2)c(-c2ccc(OCc3ccc4cc(F)ccc4n3)cc2)n1`, for which the Ratio IC50 in the assay listed under Homo sapiens [1], in the assay listed under Homo sapiens [2], in the assay listed under Homo sapiens [5] and in the assay listed under Homo sapiens [9] was more than 210 throughout. Moreover, the IC50 was 2.33 µM in [3]; 0.00029 µM in [4]; 23.9 µM in assay [6]; 38.5 µM in assay [7]; 2.55 µM in [8].
In the case of `Cn1ncc(-c2ccncc2)c1-c1ccc(OCc2cc(OCCOCCOCCOCCF)c3ccccc3n2)cc1`, the Ratio IC50 in the assay filed under Homo sapiens [1], in the assay listed under Homo sapiens [2], in the assay listed under Homo sapiens [5] and in the assay listed under Homo sapiens [9] was more than 210 throughout. The IC50 was determined as 15 µM in [3]; 0.0003 µM in assay [4]; 28.1 µM in assay [6]; 58.7 µM in [7]; 1.73 µM in [8].
In the case of `Cn1cc(-c2ccncc2)c(-c2ccc(OCc3cc(OCCOCCOCCOCCF)c4ccccc4n3)cc2)n1`, the Ratio IC50 in the assay filed under Homo sapiens [1], in the assay filed under Homo sapiens [2], in the assay listed under Homo sapiens [5] and in the assay listed under Homo sapiens [9] was more than 210 throughout. The IC50 in [3] came to 9.89 µM; in assay [4] it was 0.00033 µM; in [6], 29.6 µM; in assay [7], 144 µM; in [8] it was 10.3 µM.
`Cn1cc(-c2ccncc2)c(-c2ccc(OCc3cc(-n4cc(CCF)nn4)c4ccccc4n3)cc2)n1`: the Ratio IC50 in the assay filed under Homo sapiens [1], in the assay filed under Homo sapiens [2], in the assay filed under Homo sapiens [5] and in the assay filed under Homo sapiens [9] was more than 210 throughout. Besides, the IC50 in assay [3] is 1.57 µM; in assay [4] it was 0.00307 µM; in assay [6], 3.56 µM; in assay [7], 4.51 µM; in assay [8], 18.3 µM.
With `Cn1cc(-c2ccncc2)c(-c2ccc(OCc3cc(F)c4ccccc4n3)cc2)n1`, the Ratio IC50 in the assay filed under Homo sapiens [1], in the assay filed under Homo sapiens [2], in the assay filed under Homo sapiens [5] and in the assay listed under Homo sapiens [9] was more than 210 in each case. In addition, the IC50 came to 8.35 µM in [3]; 0.00071 µM in assay [4]; 103 µM in assay [6]; 199 µM in assay [7]; 6.42 µM in assay [8].
For `Cn1ncc(-c2ccncc2)c1-c1ccc(OCc2cc(COCCF)c3ccccc3n2)cc1`, the Ratio IC50 in the assay listed under Homo sapiens [1], in the assay listed under Homo sapiens [2], in the assay filed under Homo sapiens [5] and in the assay listed under Homo sapiens [9] was more than 210 each time. In addition, the IC50 in [3] was 4.77 µM; in [4] it was 0.00112 µM; in assay [6], more than 1000 µM; in [7], 306 µM; in [8] it was 4.24 µM.
Consider `Cn1ncc(-c2ccncc2)c1-c1ccc(OCc2cc(OCCOCCF)c3ccccc3n2)cc1`, for which the Ratio IC50 in the assay filed under Homo sapiens [1], in the assay listed under Homo sapiens [2], in the assay listed under Homo sapiens [5] and in the assay filed under Homo sapiens [9] was more than 210 each time. Besides, the IC50 in assay [3] was 12.3 µM; in assay [4] it was 0.00036 µM; in [6], 50.1 µM; in assay [7], 66.4 µM; in assay [8], 11.6 µM.
Consider `Cn1cc(-c2ccncc2)c(-c2ccc(OCc3ccc4cc(OCCF)ccc4n3)cc2)n1`, for which the Ratio IC50 in the assay filed under Homo sapiens [1], in the assay filed under Homo sapiens [2], in the assay filed under Homo sapiens [5] and in the assay listed under Homo sapiens [9] was more than 210 in each case. Besides, the IC50 in assay [4] was found to be 0.0335 µM.
In the case of `Cn1ncc(-c2ccncc2)c1-c1ccc(OCc2cc(NCCF)c3ccccc3n2)cc1`, the Ratio IC50 in the assay filed under Homo sapiens [1], in the assay listed under Homo sapiens [2], in the assay filed under Homo sapiens [5] and in the assay filed under Homo sapiens [9] was more than 210 each time. The IC50 in assay [3] was found to be 12.4 µM; in assay [4], 0.00037 µM; in assay [6], 38.3 µM; in [7] it was 78.8 µM; in assay [8], 1.59 µM.
For `Cn1cc(-c2ccncc2)c(-c2ccc(OCc3cc(NCCF)c4ccccc4n3)cc2)n1`, the Ratio IC50 in the assay filed under Homo sapiens [1], in the assay listed under Homo sapiens [2], in the assay filed under Homo sapiens [5] and in the assay listed under Homo sapiens [9] was more than 210 throughout. The IC50 is 5.97 µM in assay [3]; 0.00052 µM in assay [4]; 3.48 µM in assay [6]; 3.74 µM in assay [7]; 4.8 µM in [8].
For `Cn1ncc(-c2ccncc2)c1-c1ccc(OCc2cc(OCCF)c3ccccc3n2)cc1`, the Ratio IC50 in the assay filed under Homo sapiens [1], in the assay listed under Homo sapiens [2], in the assay filed under Homo sapiens [5] and in the assay listed under Homo sapiens [9] was more than 210 each time. The IC50 in assay [3] stood at 3.72 µM; in [4] it was 0.00116 µM; in assay [6], 5.61 µM; in assay [7] it was 3.77 µM; in [8] it was 1.02 µM.
For `Cn1ncc(-c2ccncc2)c1-c1ccc(OCc2cc(OCCOCCOCCF)c3ccccc3n2)cc1`, the Ratio IC50 in the assay filed under Homo sapiens [1], in the assay listed under Homo sapiens [2], in the assay listed under Homo sapiens [5] and in the assay filed under Homo sapiens [9] was more than 210 each time. Besides, the IC50 in assay [3] was determined as 8.36 µM; in assay [4] it was 0.00047 µM; in assay [6], 51.8 µM; in assay [7], 62.2 µM; in assay [8] it was 7.31 µM.
`Cn1cc(-c2ccncc2)c(-c2ccc(OCc3cc(OCCOCCOCCF)c4ccccc4n3)cc2)n1`: the Ratio IC50 in the assay listed under Homo sapiens [1], in the assay listed under Homo sapiens [2], in the assay filed under Homo sapiens [5] and in the assay filed under Homo sapiens [9] was more than 210 each time. In addition, the IC50 in [3] was determined as 1.57 µM; in [4] it was 0.00024 µM; in [6], 61.9 µM; in [7], 116 µM; in [8] it was 1.58 µM.
For `Cn1cc(-c2ccncc2)c(-c2ccc(OCc3nc4ccccc4cc3OCCF)cc2)n1`, the Ratio IC50 in the assay listed under Homo sapiens [1], in the assay listed under Homo sapiens [2], in the assay filed under Homo sapiens [5] and in the assay listed under Homo sapiens [9] was more than 210 each time. Also, the IC50 in assay [3] was 1.76 µM; in assay [4], 0.00026 µM; in assay [6], 19.9 µM; in [7], 25.9 µM; in assay [8], 1.04 µM.
